Laboratory results from ChEMBL document CHEMBL4823302, “Evaluation of γ-carboline-phenothiazine conjugates as simultaneous NMDA receptor blockers and cholinesterase inhibitors” (Bioorg Med Chem, 2021).

How the values were obtained:
[1] = Solubility of the compound at >= 50 uM; format: physicochemical
Cholinesterase = Cholinesterase (Equus caballus, UniProt P81908); test: Inhibition of recombinant equine BChE by Ellman's method
[2] = target: T1, Glutamate NMDA receptor; GRIN1/GRIN2A (Homo sapiens, UniProt Q05586+Q12879); test: Inhibition of human GluN1-1a/NR2A receptor expressed in transgenic mouse fibroblast cells assessed as inhibition of L-glutamate-induced excitotoxicity at 50 uM by measuring LDH activity by cell based assay
Method in brief: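 Mouse fibroblasts stably expressing human GluN1-1a/2A or GluN1-1a/2B receptors were exposed to 10 μM L-glutamate plus glycine with test agent. Excitotoxicity was read as LDH activity in the medium. Agonists alone defined 100%; agonists plus 100 μM ketamine defined 0%. Percent inhibition at the single test concentration came from at least three independent experiments.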

Acetylcholinesterase [3] = target: T2, Acetylcholinesterase (Homo sapiens, UniProt P22303); test: Inhibition of recombinant human AChE expressed in HEK293 cells by Ellman's method; format: cell-based
T2 sequence (P22303 whole entry): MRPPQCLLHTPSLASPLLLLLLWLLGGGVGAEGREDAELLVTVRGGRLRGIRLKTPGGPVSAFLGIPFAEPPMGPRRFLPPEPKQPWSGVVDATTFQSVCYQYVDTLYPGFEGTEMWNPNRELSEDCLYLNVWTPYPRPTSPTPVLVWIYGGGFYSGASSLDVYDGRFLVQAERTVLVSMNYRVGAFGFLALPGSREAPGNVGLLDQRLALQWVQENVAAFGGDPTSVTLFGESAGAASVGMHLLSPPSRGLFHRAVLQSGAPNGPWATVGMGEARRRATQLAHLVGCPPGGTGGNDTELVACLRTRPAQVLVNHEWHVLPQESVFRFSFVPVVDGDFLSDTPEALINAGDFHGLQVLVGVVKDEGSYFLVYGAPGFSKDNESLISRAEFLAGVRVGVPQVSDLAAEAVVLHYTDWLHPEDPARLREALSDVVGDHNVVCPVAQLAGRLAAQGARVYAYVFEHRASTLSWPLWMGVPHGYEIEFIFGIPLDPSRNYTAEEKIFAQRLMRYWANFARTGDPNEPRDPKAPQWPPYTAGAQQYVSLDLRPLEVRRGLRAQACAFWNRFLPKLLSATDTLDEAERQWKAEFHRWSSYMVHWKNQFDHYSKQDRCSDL

[4] = target: Glutamate NMDA receptor; GRIN1/GRIN2B (Homo sapiens, UniProt Q05586+Q13224); test: Inhibition of human GluN1-1a/NR2B receptor expressed in transgenic mouse fibroblast cells assessed as inhibition of L-glutamate-induced excitotoxicity by measuring LDH activity by cell based assay
Sequence of Glutamate NMDA receptor; GRIN1/GRIN2B (Q13224 whole entry, looked up, other chains not shown): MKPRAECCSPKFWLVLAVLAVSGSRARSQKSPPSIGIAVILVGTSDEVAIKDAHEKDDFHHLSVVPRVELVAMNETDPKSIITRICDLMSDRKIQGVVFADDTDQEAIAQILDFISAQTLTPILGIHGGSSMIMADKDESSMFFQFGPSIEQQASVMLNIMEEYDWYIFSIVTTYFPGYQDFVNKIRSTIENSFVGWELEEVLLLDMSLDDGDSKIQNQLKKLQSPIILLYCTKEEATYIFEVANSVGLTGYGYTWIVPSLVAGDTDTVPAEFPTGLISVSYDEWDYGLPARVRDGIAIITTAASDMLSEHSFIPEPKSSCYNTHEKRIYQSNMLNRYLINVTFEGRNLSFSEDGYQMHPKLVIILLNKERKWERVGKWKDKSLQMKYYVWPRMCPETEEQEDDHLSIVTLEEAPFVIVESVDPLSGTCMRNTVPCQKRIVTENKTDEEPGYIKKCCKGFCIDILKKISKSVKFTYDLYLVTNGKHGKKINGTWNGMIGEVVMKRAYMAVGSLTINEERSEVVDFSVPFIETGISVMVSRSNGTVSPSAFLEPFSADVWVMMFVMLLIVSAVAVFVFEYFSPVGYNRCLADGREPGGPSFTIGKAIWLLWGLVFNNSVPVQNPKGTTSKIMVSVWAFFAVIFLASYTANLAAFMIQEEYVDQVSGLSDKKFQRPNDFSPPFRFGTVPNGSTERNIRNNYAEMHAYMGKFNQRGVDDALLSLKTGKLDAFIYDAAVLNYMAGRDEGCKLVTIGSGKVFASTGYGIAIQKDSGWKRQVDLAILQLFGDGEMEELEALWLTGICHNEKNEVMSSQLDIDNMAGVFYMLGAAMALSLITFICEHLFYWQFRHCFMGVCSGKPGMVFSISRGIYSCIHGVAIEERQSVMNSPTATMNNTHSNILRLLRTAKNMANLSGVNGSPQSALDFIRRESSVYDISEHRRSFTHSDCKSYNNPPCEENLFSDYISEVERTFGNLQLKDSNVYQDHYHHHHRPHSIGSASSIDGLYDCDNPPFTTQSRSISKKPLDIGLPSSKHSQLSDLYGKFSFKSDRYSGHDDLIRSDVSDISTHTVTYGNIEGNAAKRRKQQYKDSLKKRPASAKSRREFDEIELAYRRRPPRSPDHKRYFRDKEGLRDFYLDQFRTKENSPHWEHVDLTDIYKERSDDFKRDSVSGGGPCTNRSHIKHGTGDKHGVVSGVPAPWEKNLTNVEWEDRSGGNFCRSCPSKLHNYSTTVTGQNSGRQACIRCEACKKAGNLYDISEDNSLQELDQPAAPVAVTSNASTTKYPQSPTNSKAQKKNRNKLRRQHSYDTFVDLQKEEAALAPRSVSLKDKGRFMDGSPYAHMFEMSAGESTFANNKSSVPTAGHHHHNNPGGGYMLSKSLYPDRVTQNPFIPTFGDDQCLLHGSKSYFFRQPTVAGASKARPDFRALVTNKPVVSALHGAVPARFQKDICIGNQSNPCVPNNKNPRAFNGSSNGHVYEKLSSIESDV
Method in brief: (§1)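 Stably transfected mouse fibroblasts expressing human GluN1-1a/2A or GluN1-1a/2B receptors; excitotoxicity induced with 10 μM L-glutamate plus 10 μM glycine and quantified as LDH activity in medium. Agonists without antagonist defined 100%; agonists plus 100 μM ketamine defined 0%. IC50 ± SD from at least three independent experiments.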

[5] = target: T1, Glutamate NMDA receptor; GRIN1/GRIN2A; test: Inhibition of human GluN1-1a/NR2A receptor expressed in transgenic mouse fibroblast cells assessed as inhibition of L-glutamate-induced excitotoxicity by measuring LDH activity by cell based assay; method in brief: as §1
[6] = system: Glutamate NMDA receptor GRIN1/GRIN2B (Homo sapiens); test: Inhibition of human GluN1-1a/NR2B receptor expressed in transgenic mouse fibroblast cells assessed as inhibition of L-glutamate-induced excitotoxicity at 20 uM by measuring LDH activity by cell based assay
Acetylcholinesterase [7] = target: T2, Acetylcholinesterase; test: Inhibition of recombinant human AChE expressed in HEK293 cells at 20 uM by Ellman's method relative to control; format: cell-based
[8] = target: Cholinesterase (Equus caballus) (UniProt P81908); test: Inhibition of recombinant equine BChE at 20 uM by Ellman's method relative to control
Sequence of Cholinesterase (Equus caballus) (P81908 whole entry): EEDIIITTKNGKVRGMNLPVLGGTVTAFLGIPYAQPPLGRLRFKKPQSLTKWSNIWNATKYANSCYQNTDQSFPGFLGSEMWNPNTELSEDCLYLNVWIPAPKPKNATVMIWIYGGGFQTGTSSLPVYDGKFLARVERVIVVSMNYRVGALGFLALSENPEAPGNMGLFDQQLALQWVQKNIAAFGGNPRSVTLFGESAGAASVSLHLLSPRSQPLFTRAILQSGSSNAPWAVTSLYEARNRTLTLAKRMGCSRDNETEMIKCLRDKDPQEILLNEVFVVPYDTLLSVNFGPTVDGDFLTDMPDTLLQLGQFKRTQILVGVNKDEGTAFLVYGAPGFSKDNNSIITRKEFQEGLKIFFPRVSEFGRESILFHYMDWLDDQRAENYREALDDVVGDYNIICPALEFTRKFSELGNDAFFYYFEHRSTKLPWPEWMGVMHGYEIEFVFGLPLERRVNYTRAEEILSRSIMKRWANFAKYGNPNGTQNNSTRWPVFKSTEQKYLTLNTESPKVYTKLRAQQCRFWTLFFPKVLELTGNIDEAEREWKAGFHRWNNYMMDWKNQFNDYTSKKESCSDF
Method in brief: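 Ellman assay with equine BChE as enzyme, compound at single concentration as listed; percent inhibition relative to control, measured in triplicate.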

[9] = Solubility of the compound in buffer at > 20 uM; format: physicochemical
Acetylcholinesterase [10] = target: T2, Acetylcholinesterase; test: Inhibition of recombinant human AChE expressed in HEK293 cells at 50 uM by Ellman's method relative to control; format: cell-based
[11] = Selectivity ratio of IC50 for recombinant human AChE to IC50 for equine BuChE

Sequence of Cholinesterase (P81908 whole entry): as above

## c1ccc2c(c1)[nH]c1ccncc12
[1]
  solubility: Insoluble
Cholinesterase
  IC50: 1200 nM
[2]
  inhibition: < 50%
Acetylcholinesterase [3]
  IC50: 21400 nM

## Cc1ccc2c(c1)c1c[n+](C)ccc1n2CCC(=O)N1c2ccccc2Sc2ccccc21
[4]
  IC50: 500 nM
Cholinesterase
  IC50: 32 nM
[5]
  IC50: 900 nM
Acetylcholinesterase [3]
  IC50: 1100 nM

## C[n+]1ccc2c(c1)c1ccccc1n2CCCCCCCCCn1c2ccccc2c2c[n+](C)ccc21
Acetylcholinesterase [3]
  IC50: 0.33 nM

## Cc1ccc2[nH]c3c(c2c1)CN(Cc1ccccc1)CC3
[6]
  inhibition: < 50%
[1]
  solubility: Insoluble
Cholinesterase
  IC50: 1400 nM
[2]
  inhibition: < 50%
Acetylcholinesterase [3]
  IC50: 35100 nM

## COc1ccc2[nH]c3cc[n+](C)cc3c2c1.[I-]
[6]
  inhibition: < 50%
[1]
  solubility: Insoluble
Cholinesterase
  IC50: 9800 nM
[2]
  inhibition: < 50%
Acetylcholinesterase [3]
  IC50: 14700 nM

## COc1ccc2c(c1)c1c[n+](C)ccc1n2CCC(=O)N1c2ccccc2Sc2ccccc21
[4]
  IC50: 200 nM
Cholinesterase
  IC50: 41 nM
[5]
  IC50: 400 nM
Acetylcholinesterase [3]
  IC50: 5300 nM

## c1ccc2c(c1)Nc1ccccc1S2 [PHENOTHIAZINE]
Acetylcholinesterase [7]
  inhibition: < 30%
[8]
  inhibition: < 50%
[9]
  solubility: Insoluble
[2]
  inhibition: < 50%

## Cc1ccc2[nH]c3cc[n+](C)cc3c2c1.[I-]
[6]
  inhibition: < 50%
[1]
  solubility: Insoluble
Cholinesterase
  IC50: 5500 nM
[2]
  inhibition: < 50%
Acetylcholinesterase [3]
  IC50: 9100 nM

## C[n+]1ccc2[nH]c3ccc(F)cc3c2c1.[I-]
[6]
  inhibition: < 50%
[1]
  solubility: Insoluble
Cholinesterase
  IC50: 2700 nM
[2]
  inhibition: < 50%
Acetylcholinesterase [3]
  IC50: 1900 nM

## [Br-].c1ccc(C[n+]2ccc3[nH]c4ccccc4c3c2)cc1
[6]
  inhibition: < 50%
[1]
  solubility: Insoluble
Cholinesterase
  IC50: 1900 nM
[2]
  inhibition: < 50%
Acetylcholinesterase [3]
  IC50: 8600 nM

## COc1cc2c(cc1OC)C(=O)C(CC1CCN(Cc3ccccc3)CC1)C2 (stereo not drawn)
[2]
  inhibition: < 50%

## Cn1ccc2nc3ccccc3c-2c1.I
[6]
  inhibition: < 50%
[1]
  solubility: Insoluble
Cholinesterase
  IC50: 890 nM
[2]
  inhibition: < 50%
Acetylcholinesterase [3]
  IC50: 8700 nM

## Fc1ccc2[nH]c3ccncc3c2c1
[6]
  inhibition: < 50%
[1]
  solubility: Insoluble
Cholinesterase
  IC50: 550 nM
[2]
  inhibition: < 50%
Acetylcholinesterase [3]
  IC50: 11400 nM

## c1ccc(CN2CCc3[nH]c4ccccc4c3C2)cc1
[6]
  inhibition: < 50%
[1]
  solubility: Insoluble
Cholinesterase
  IC50: 6500 nM
[2]
  inhibition: < 50%
Acetylcholinesterase [3]
  IC50: 20400 nM

## Fc1ccc2[nH]c3c(c2c1)CN(Cc1ccccc1)CC3
[6]
  inhibition: < 50%
[1]
  solubility: Insoluble
Cholinesterase
  IC50: 2100 nM
[9]
  solubility: Insoluble
[2]
  inhibition: < 50%
Acetylcholinesterase [3]
  IC50: 17600 nM

## O=C(CCn1c2ccccc2c2cnccc21)N1c2ccccc2Sc2ccccc21
[4]
  IC50: 3000 nM
Cholinesterase
  IC50: 8 nM
[5]
  IC50: 4200 nM
Acetylcholinesterase [3]
  IC50: 2300 nM

## CN1CCc2c(c3ccccc3n2CCCCCCCCCn2c3c(c4ccccc42)CN(C)CC3)C1
[6]
  inhibition: < 50%
[2]
  inhibition: < 50%

## CN1CCc2[nH]c3ccccc3c2C1
[6]
  inhibition: < 50%
Acetylcholinesterase [10]
  inhibition: < 50%
[1]
  solubility: Insoluble
Cholinesterase
  IC50: 6500 nM
[2]
  inhibition: < 50%

## c1ccc2c(c1)c1cnccc1n2CCCCCCCCCn1c2ccccc2c2cnccc21
[6]
  inhibition: < 50%
[2]
  inhibition: < 50%
Acetylcholinesterase [3]
  IC50: 80 nM

## O=C(CCn1c2ccncc2c2cc(F)ccc21)N1c2ccccc2Sc2ccccc21
[4]
  IC50: 2700 nM
[11]
  Ratio IC50: 775
Cholinesterase
  IC50: 8 nM
[5]
  IC50: 1700 nM
Acetylcholinesterase [3]
  IC50: 6200 nM

## Cc1ccc2[nH]c3ccncc3c2c1
[6]
  inhibition: < 50%
[1]
  solubility: Insoluble
Cholinesterase
  IC50: 1400 nM
[2]
  inhibition: < 50%
Acetylcholinesterase [3]
  IC50: 35400 nM

## C[n+]1ccc2c(c1)c1cc(F)ccc1n2CCC(=O)N1c2ccccc2Sc2ccccc21
[4]
  IC50: 2100 nM
Cholinesterase
  IC50: 32 nM
[5]
  IC50: 3000 nM
Acetylcholinesterase [3]
  IC50: 2600 nM

## COc1ccc2c(c1)c1cnccc1n2CCC(=O)N1c2ccccc2Sc2ccccc21
[4]
  IC50: 600 nM
Cholinesterase
  IC50: 37 nM
[5]
  IC50: 800 nM
Acetylcholinesterase [3]
  IC50: 540 nM

## C[n+]1ccc2c(c1)c1ccccc1n2CCC(=O)N1c2ccccc2Sc2ccccc21
[4]
  IC50: 1400 nM
Cholinesterase
  IC50: 41 nM
[5]
  IC50: 2400 nM
Acetylcholinesterase [3]
  IC50: 2200 nM

## COc1ccc2[nH]c3ccncc3c2c1
[6]
  inhibition: < 50%
[1]
  solubility: Insoluble
Cholinesterase
  IC50: 12600 nM
[2]
  inhibition: < 50%
Acetylcholinesterase [3]
  IC50: 49600 nM

## O=C(CCn1c2ccccc2c2c[n+](Cc3ccccc3)ccc21)N1c2ccccc2Sc2ccccc21
[4]
  IC50: 900 nM
Cholinesterase
  IC50: 11 nM
[5]
  IC50: 1000 nM
Acetylcholinesterase [3]
  IC50: 2200 nM

## COc1ccc2[nH]c3c(c2c1)CN(Cc1ccccc1)CC3
[6]
  inhibition: < 50%
[1]
  solubility: Insoluble
Cholinesterase
  IC50: 6300 nM
[2]
  inhibition: < 50%
Acetylcholinesterase [3]
  IC50: 52700 nM

## CN1CCc2c(c3ccccc3n2CCC(=O)N2c3ccccc3Sc3ccccc32)C1
[6]
  inhibition: < 50%
[1]
  solubility: Insoluble
Cholinesterase
  IC50: 170 nM
[2]
  inhibition: < 50%
Acetylcholinesterase [3]
  IC50: 7800 nM

## Cc1ccc2c(c1)c1cnccc1n2CCC(=O)N1c2ccccc2Sc2ccccc21
[4]
  IC50: 1500 nM
Cholinesterase
  IC50: 16 nM
[5]
  IC50: 1300 nM
Acetylcholinesterase [3]
  IC50: 510 nM
